These results are taken from ChEMBL document CHEMBL4196164, “Tariquidar-Related Chalcones and Ketones as ABCG2 Modulators” (ACS Med Chem Lett, 2018).

In general, inhibition refers to the drop in the measured response relative to a control, in per cent. By IC50 is commonly meant the point on the concentration scale where inhibition reaches its midpoint.

One data set has as its target T1, ABCG2 (Homo sapiens, UniProt Q9UNQ0).
T1 sequence (Q9UNQ0 whole entry): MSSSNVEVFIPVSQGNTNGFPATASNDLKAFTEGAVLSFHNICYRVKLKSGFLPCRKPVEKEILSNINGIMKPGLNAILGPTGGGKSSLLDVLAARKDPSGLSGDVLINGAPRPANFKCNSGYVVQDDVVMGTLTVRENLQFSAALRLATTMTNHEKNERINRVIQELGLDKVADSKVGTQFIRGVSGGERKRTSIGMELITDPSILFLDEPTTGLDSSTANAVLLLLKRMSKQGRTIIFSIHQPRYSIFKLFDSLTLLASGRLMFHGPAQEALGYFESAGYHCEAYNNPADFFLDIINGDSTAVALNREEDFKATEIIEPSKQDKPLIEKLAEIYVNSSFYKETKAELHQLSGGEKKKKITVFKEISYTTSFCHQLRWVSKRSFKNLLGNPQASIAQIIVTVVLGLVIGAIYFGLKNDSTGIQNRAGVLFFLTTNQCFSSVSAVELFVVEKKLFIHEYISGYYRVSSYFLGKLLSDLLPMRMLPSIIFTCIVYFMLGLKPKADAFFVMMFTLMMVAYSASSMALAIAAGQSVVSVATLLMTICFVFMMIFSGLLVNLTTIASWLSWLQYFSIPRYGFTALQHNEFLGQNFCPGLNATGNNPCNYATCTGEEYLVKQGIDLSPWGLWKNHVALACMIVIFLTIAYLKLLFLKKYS
Briefly: Inhibition of ABCG2 in human MCF7/Topo cells at 100 uM after 2 hrs by Hoechst 33342 staining based fluorescence assay relative to 10 uM FTC. The format is cell-based. Conditions: probe Hoechst 33342, read-out: Imax. An outline of the steps:
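Hoechst 33342 microplate assay in ABCG2-overexpressing MCF-7/Topo cells; maximal inhibitory effect taken as inhibition at the highest concentration (100 μM) of compound, expressed relative to the inhibition from 10 μM FTC set as 100%.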

A further data set has as its target ABCB1 (Homo sapiens, UniProt P08183). The data set is described as follows: Inhibition of ABCB1 in human KBV1 cells at 10 uM measured after 10 mins by calcein-AM dye based fluorescence assay relative to 10 uM tariquidar. The format is cell-based. Conditions: probe calcein-AM.
Data set [1] can be described thus: Stability of the compound in DMEM measured over 24 hrs by HPLC analysis. In kind it is physicochemical. An outline of the steps: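 Compounds incubated in assay medium (DMEM with 10% fetal calf serum) at 37 °C; aliquots analysed by HPLC over 24 h for cleavage or degradation products.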
Data set [2] has as its target T2, Broad substrate specificity ATP-binding cassette transporter ABCG2 (Homo sapiens, UniProt Q9UNQ0).
T2 sequence (Q9UNQ0 whole entry): T1 sequence (Q9UNQ0 whole entry)
The data set is described as follows: Inhibition of ABCG2 in human MCF7/Topo cells after 2 hrs by Hoechst 33342 staining based fluorescence assay. In kind it is cell-based. An outline of the steps: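 ABCG2-overexpressing MCF-7/Topo cells, Hoechst 33342 accumulation in microplate format; inhibition expressed relative to 10 μM FTC (100%). Relative IC50 taken as the midpoint between lower and upper plateaus of each compound's own concentration–response curve, from four-parameter fit; mean ± SEM of three independent experiments in triplicate.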

The target in another data set is ABCC1 (Homo sapiens, UniProt P33527). The data set is described as follows: Inhibition of human ABCC1 expressed in MDCK2 cells at 10 uM after 60 mins by calcein-AM dye based fluorescence assay relative to 30 uM reversan. The format is cell-based. Conditions: MDCK2 cells that express human ABCC1, probe calcein-AM.
ABCC1, sequence (P33527 whole entry): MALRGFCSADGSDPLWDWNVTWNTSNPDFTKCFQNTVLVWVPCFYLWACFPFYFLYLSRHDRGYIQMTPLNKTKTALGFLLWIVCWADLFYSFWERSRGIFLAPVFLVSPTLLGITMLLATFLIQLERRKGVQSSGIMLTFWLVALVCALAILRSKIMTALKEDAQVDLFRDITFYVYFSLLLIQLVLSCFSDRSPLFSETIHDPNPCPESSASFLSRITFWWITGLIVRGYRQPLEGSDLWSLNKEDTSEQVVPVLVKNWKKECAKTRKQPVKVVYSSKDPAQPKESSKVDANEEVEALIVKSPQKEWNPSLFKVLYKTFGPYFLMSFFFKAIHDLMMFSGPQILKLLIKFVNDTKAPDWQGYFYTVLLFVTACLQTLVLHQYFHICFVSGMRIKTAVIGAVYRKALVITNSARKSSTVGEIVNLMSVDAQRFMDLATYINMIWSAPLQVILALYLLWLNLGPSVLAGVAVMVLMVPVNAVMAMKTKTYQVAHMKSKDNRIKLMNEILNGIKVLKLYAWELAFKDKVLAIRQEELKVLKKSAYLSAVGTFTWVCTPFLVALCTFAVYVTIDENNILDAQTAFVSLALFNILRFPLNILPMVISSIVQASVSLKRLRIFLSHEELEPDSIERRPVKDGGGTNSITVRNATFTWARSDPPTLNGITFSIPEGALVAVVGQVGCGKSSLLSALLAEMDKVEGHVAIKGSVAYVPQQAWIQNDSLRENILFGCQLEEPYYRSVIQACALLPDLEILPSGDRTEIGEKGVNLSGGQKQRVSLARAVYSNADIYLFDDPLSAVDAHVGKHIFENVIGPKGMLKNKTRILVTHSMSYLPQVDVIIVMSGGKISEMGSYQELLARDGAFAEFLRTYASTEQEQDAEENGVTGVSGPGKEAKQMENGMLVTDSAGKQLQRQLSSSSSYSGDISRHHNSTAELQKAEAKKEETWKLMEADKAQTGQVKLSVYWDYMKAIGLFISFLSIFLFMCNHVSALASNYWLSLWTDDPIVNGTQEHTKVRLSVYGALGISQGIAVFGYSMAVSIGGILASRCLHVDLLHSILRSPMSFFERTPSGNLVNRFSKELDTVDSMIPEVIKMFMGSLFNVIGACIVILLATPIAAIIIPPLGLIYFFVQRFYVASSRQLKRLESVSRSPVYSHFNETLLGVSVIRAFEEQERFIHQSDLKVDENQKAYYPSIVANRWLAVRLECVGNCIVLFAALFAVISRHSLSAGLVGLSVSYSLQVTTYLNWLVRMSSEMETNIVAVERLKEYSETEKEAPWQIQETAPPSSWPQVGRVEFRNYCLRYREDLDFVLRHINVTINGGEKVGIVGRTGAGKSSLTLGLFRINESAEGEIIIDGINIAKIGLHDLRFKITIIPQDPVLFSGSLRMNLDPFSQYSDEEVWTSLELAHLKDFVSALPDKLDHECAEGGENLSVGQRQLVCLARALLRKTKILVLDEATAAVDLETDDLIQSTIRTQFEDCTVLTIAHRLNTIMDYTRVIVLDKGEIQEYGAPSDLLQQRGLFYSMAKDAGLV
A short description of data set [3]: Cytotoxicity against human MCF7/Topo cells at 0.1 to 10 uM measured up to 120 hrs by crystal violet staining based assay. In kind it is cell-based. Put shortly: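 Kinetic chemosensitivity assay on proliferating ABCG2-overexpressing MCF-7/Topo cells under long-term exposure at 100 nM, 1, 3 and 10 μM; 100 nM vinblastine as positive control, DMSO vehicle as negative control; growth curves followed over time.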

Data set [4] addresses T2, Broad substrate specificity ATP-binding cassette transporter ABCG2. The data set is described as follows: Inhibition of ABCG2 (unknown origin) expressed in MDCK2 cells incubated for 30 mins measured at 60 secs interval for 120 mins by Hoechst 33342 staining based fluorescence assay. The format is cell-based.
Data set [5] has the same target. The data set is described as follows: Inhibition of ABCG2 (unknown origin) expressed in HEK293 cells assessed as reduction in mitoxantrone efflux measured after 30 mins by fluorescence assay. In kind it is cell-based.

ABCB1, sequence (P08183 whole entry): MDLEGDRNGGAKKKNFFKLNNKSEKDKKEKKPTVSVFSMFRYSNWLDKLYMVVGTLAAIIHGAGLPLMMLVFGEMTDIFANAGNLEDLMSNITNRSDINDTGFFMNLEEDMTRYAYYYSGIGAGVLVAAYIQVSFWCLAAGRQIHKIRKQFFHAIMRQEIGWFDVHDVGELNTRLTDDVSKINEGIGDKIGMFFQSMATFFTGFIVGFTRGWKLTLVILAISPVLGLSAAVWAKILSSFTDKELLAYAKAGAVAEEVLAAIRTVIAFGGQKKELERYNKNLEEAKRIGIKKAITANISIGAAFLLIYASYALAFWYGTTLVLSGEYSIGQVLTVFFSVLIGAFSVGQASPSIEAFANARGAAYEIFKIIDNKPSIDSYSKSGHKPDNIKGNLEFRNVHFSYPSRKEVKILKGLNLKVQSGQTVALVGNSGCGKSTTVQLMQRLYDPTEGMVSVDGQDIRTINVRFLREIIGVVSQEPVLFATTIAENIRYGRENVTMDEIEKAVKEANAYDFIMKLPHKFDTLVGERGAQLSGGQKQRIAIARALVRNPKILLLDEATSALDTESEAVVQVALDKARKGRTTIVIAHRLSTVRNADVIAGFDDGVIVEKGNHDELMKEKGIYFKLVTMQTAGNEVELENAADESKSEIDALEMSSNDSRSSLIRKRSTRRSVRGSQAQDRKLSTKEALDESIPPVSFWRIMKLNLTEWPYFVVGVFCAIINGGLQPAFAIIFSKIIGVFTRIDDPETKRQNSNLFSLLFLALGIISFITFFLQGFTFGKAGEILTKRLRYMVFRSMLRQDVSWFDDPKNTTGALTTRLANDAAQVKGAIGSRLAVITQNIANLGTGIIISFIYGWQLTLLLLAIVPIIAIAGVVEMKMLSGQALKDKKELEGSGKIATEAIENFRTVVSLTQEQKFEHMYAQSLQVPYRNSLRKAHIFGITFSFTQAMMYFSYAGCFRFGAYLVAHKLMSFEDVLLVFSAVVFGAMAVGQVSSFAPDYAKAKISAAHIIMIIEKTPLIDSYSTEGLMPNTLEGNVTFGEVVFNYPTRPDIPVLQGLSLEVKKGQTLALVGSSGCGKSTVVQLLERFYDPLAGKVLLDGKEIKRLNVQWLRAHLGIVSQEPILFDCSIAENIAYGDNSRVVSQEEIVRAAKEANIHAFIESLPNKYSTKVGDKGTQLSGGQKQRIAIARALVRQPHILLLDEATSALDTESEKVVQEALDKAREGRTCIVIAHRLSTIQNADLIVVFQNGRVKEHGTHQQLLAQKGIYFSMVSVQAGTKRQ

For the molecule `COCCOCCOCCOc1cc2c(cc1OC)CCN(CCOc1ccc(/C=C/C(=O)c3cccc(NC(=O)c4ccc5ccccc5n4)c3)cc1)C2`, the Emax at 2 h, 100 µM on ABCG2 worked out at 81%. In addition, on ABCB1, the inhibition at 10 min, 10 µM is less than 25%. For the same molecule, the Stability result in data set [1] is “Stable”. In addition, the IC50 in data set [2] was determined as 2830 nM. For the same molecule, at ABCC1, the inhibition at 1 h, 10 µM was less than 25%.
In the case of `COCCOCCOCCOc1cc2c(cc1OC)CCN(CCOc1ccc(/C=C/C(=O)c3ccc(C)c(NC(=O)c4ccc5ccccc5n4)c3)cc1)C2`, the Emax at 2 h, 100 µM on ABCG2 was determined as 111%. For the same molecule, the inhibition at 10 min, 10 µM at ABCB1 was less than 25%. For the same molecule, in data set [1], the Stability entry is listed as “Stable”. Moreover, the IC50 in data set [2] was found to be 2720 nM. On ABCC1, the inhibition at 1 h, 10 µM was less than 25%.
On to `COCCOc1cc2c(cc1OC)CCN(CC(=O)c1ccc(C)c(NC(=O)c3ccc4ccccc4n3)c1)C2`, for which the Emax at 2 h, 100 µM on ABCG2 came out at 79%. Also, the inhibition at 10 min, 10 µM at ABCB1 was less than 25%. For the same molecule, the Stability result in data set [1] is listed as “Stable”. In addition, the IC50 in data set [2] turned out to be 23200 nM. Further, at ABCC1, the inhibition at 1 h, 10 µM was less than 25%.
In the case of `COc1cc2c(cc1OC)CN(CCOc1ccc(/C=C/C(=O)c3cccc(NC(=O)c4ccc5ccccc5n4)c3)cc1)CC2`, the Emax at 2 h, 100 µM on ABCG2 was 79%. In addition, the inhibition at 10 min, 10 µM at ABCB1 is less than 25%. The Stability entry in data set [1] was “Stable”. In addition, in data set [2], the IC50 stood at 4080 nM. For the same molecule, the inhibition at 1 h, 10 µM on ABCC1 was less than 25%.
Turning to `COCCOc1cc2c(cc1OC)CCN(CCOc1ccc(/C=C/C(=O)c3cccc(NC(=O)c4ccc5ccccc5n4)c3)cc1)C2`, at ABCG2, the Emax at 2 h, 100 µM is 72%. Further, on ABCB1, the inhibition at 10 min, 10 µM is less than 25%. Moreover, the Stability entry in data set [1] is reported as “Stable”. In data set [2], the IC50 came to 2130 nM. The inhibition at 1 h, 10 µM at ABCC1 is less than 25%.
On to `COCCOCCOCCOc1cc2c(cc1OC)CCN(CC(=O)c1cccc(NC(=O)c3ccc4ccccc4n3)c1)C2`, for which the Emax at 2 h, 100 µM at ABCG2 stood at 47%. Moreover, on ABCB1, the inhibition at 10 min, 10 µM was less than 25%. Moreover, in data set [1], the Stability entry is “Stable”. Moreover, in data set [2], the IC50 turned out to be 1130 nM. Also, the inhibition at 1 h, 10 µM on ABCC1 was less than 25%.
For the molecule `COCCOCCOCCOc1cc2c(cc1OC)CCN(CC(=O)c1ccc(C)c(NC(=O)c3ccc4ccccc4n3)c1)C2`, the Activity entry in data set [3] is recorded as “Non-Toxic”. The Emax at 2 h, 100 µM on ABCG2 turned out to be 86%. Further, the inhibition at 10 min, 10 µM at ABCB1 was less than 25%. The Stability result in data set [1] was “Stable”. Besides, the IC50 in data set [2] turned out to be 6650 nM. On ABCC1, the inhibition at 1 h, 10 µM is less than 25%.
As to `COCCOc1cc2c(cc1OC)CCN(CCOc1ccc(/C=C/C(=O)c3ccc(C)c(NC(=O)c4ccc5ccccc5n4)c3)cc1)C2`, on ABCG2, the Emax at 2 h, 100 µM worked out at 97%. Also, the inhibition at 10 min, 10 µM at ABCB1 was less than 25%. In addition, the Stability entry in data set [1] is given as “Stable”. In addition, in data set [2], the IC50 was found to be 1550 nM. For the same molecule, the inhibition at 1 h, 10 µM on ABCC1 was less than 25%.
`COc1ccc(/C=C/C(=O)c2ccccc2NC(=O)c2cccs2)cc1OC` registered an IC50 in data set [4] of 501 nM.
On to `COCCOc1cc2c(cc1OC)CCN(CC(=O)c1cccc(NC(=O)c3ccc4ccccc4n3)c1)C2`, for which the Emax at 2 h, 100 µM at ABCG2 was determined as 55%. In addition, the inhibition at 10 min, 10 µM at ABCB1 is less than 25%. In addition, the Stability entry in data set [1] is “Stable”. The IC50 in data set [2] came to 14400 nM. For the same molecule, the inhibition at 1 h, 10 µM at ABCC1 is less than 25%.
In the case of `COc1cc2c(cc1OC)CN(CCOc1ccc(/C=C/C(=O)c3ccc(C)c(NC(=O)c4ccc5ccccc5n4)c3)cc1)CC2`, the Activity entry in data set [3] is listed as “Dose-dependent effect”. The Emax at 2 h, 100 µM on ABCG2 is 86%. Moreover, the inhibition at 10 min, 10 µM on ABCB1 was less than 25%. In data set [1], the Stability result is reported as “Stable”. Also, the IC50 in data set [2] stood at 880 nM. In addition, the inhibition at 1 h, 10 µM on ABCC1 is less than 25%.
Turning to `COc1cc2c(cc1OC)CN(CC(=O)c1ccc(C)c(NC(=O)c3ccc4ccccc4n3)c1)CC2`, on ABCG2, the Emax at 2 h, 100 µM is 77%. Besides, on ABCB1, the inhibition at 10 min, 10 µM is less than 25%. In addition, the Stability entry in data set [1] is “Stable”. The IC50 in data set [2] is 8760 nM. The inhibition at 1 h, 10 µM on ABCC1 is less than 25%.
In the case of `COc1cc2c(cc1OC)CN(CC(=O)c1cccc(NC(=O)c3ccc4ccccc4n3)c1)CC2`, the Emax at 2 h, 100 µM at ABCG2 came to 77%. For the same molecule, at ABCB1, the inhibition at 10 min, 10 µM was less than 25%. Besides, in data set [1], the Stability result was “Stable”. The molecule further displayed an IC50 in data set [2] of 6730 nM. For the same molecule, on ABCC1, the inhibition at 1 h, 10 µM was less than 25%.
For the molecule `COc1cc(OC)c(C(=O)/C=C/c2ccc3nccnc3c2)cc1OC`, the IC50 in data set [5] turned out to be 1400 nM.
